Experimental data gathered from unrelated publications.
Each line is one published result; the experiments were not run side by side.
BRAF: Serine/threonine-protein kinase B-raf (BRAF, Homo sapiens, UniProt P15056)
BRAF V600E: Serine/threonine-protein kinase B-raf (BRAF, Homo sapiens, UniProt P15056, V600E)

With `C[C@@H]1CCN(c2nccc(-c3cnn4ncccc34)n2)C1` the remaining binding was 75% (BRAF; binding; 1 µM).
The remaining binding of `Cc1c(NC(=O)c2cc(C(N)=O)nc3cc(F)ccc23)c(C(F)(F)F)nn1Cc1ccc(C#N)cc1` is reported as 90% (BRAF V600E; cell-free assay, competition with immobilised ligand; 1 µM).
`O=C(NCCCN1CCOCC1)c1ccc(Nc2ncc(Cl)c(-c3ccc(Cl)s3)n2)cc1` has a remaining binding of 100% (BRAF; binding, competition with immobilised ligand; 1 µM).
`COc1cnc(Nc2cccc(S(N)(=O)=O)c2)nc1N1CCN(c2ccccc2)C(=O)C1` gave a remaining binding of 84% (BRAF V600E; binding, competition with immobilised ligand; 1 µM).
`CN(CCCC(F)(F)F)c1nccc(-c2cnn3ncccc23)n1` has a remaining binding of 100% (BRAF; binding; 1 µM).
With `O=C(Nc1c[nH]nc1C(=O)NC1CCNCC1)c1cc(F)cc(F)c1` the remaining binding was 100% (BRAF V600E; binding, competition with immobilised ligand; 1 µM).
For `Nc1ncc2c(n1)-c1c([nH]c3ccc(C#CC4CC4)cc13)CCCC2`, the remaining binding was 100% (BRAF; binding, competition with immobilised ligand; 1 µM).
The remaining binding of `C[C@@H]1CN(c2ccc3ncc(-c4ccc5[nH]nc(C6CC6)c5c4)n3n2)C[C@H](C)O1` is reported as 100% (BRAF; binding, competition with immobilised ligand; 0.5 µM).
For `COc1ncc2cc3ccccc3nc2c1C#N`, the remaining binding was 100% (BRAF; cell-free assay, competition with immobilised ligand; 5 µM).
With `C[C@@H]1CN(c2cc(-c3n[nH]c4ccc(OC5(C)CC5)cc34)ncn2)C[C@H](C)O1` the remaining binding was 89% (BRAF V600E; cell-free assay, competition with immobilised ligand; 0.1 µM).
`CNC(=O)[C@@H]1CC[C@@H](n2c(-c3ccc4cnccc4c3)nc3ccc(C(=O)NCc4cccc(C(N)=O)c4)cc32)C1` gave a remaining binding of 100% (BRAF V600E; binding, competition with immobilised ligand; 1 µM).
For `CN([C@@H]1CCc2c(CC(=O)O)c3cc(S(C)(=O)=O)ccc3n2C1)S(=O)(=O)c1ccc(F)cc1`, the remaining binding was 98% (BRAF; cell-free assay, competition with immobilised ligand; 1 µM).
With `N#Cc1ccccc1CSc1nnc2c(n1)[nH]c1ccccc12` the remaining binding was 100% (BRAF V600E; binding, competition with immobilised ligand; 10 µM).
`O=C(c1ccc(Nc2ncc(Cl)c(-c3cc4ccccc4s3)n2)cc1)N1CCC(N2CCCC2)CC1` has a remaining binding of 56% (BRAF V600E; binding, competition with immobilised ligand; 1 µM).
For `O=C(NCC1CCOCC1)c1n[nH]cc1NC(=O)c1c(F)cccc1F`, the remaining binding was 93% (BRAF; binding, competition with immobilised ligand; 1 µM).
For `c1cncc(-c2cccc(Nc3nccc(NC4CCCCC4)n3)c2)c1`, the remaining binding was 52% (BRAF V600E; binding, competition with immobilised ligand; 10 µM).
With `C[C@@H](c1ccc(-n2cnc3c(N)ncnc32)cc1)N1CCc2nn(C)c(Cc3ccccc3)c2C1=O` the remaining binding was 76% (BRAF V600E; binding, competition with immobilised ligand; 0.1 µM).
The remaining binding of `CNCc1ccccc1-c1csc([C@H](C)Nc2nc(C)nc3cc(OC)c(OC)cc23)c1` is reported as 97% (BRAF; cell-free assay, competition with immobilised ligand; 1 µM).
With `F[C@@H]1CCN(c2nccc(-c3cnn4ncccc34)n2)C1` the remaining binding was 100% (BRAF V600E; binding; 1 µM).
`CC(C)(C)c1ccc(-c2nc(CBr)nn2-c2cccc(O)c2)cc1` gave a remaining binding of 77% (BRAF; cell-free assay, competition with immobilised ligand; 10 µM).
`CCN1CCN(Cc2ccc(C(=O)Nc3ccc(C)c(Oc4ccc5c(c4)CC(=O)N5)c3)cc2C(F)(F)F)CC1` has a remaining binding of 28% (BRAF V600E; binding, competition with immobilised ligand; 1 µM).
The remaining binding of `CC1CCCN1c1nccc(-c2cnn3ncccc23)n1` (stereo not shown) is reported as 100% (BRAF V600E; binding; 1 µM).
`COc1ccc2cc(OCC3(C(=O)O)CN(C(=O)c4ccc(F)cc4)C3)ccc2c1` gave a remaining binding of 100% (BRAF V600E; cell-free assay, competition with immobilised ligand; 1 µM).
`O=C(NCCCN1CCOCC1)c1ccc(Nc2nccc(-c3cc4ccccc4s3)n2)cc1` gave a remaining binding of 67% (BRAF V600E; binding, competition with immobilised ligand; 1 µM).
`N[C@H]1CCN(c2nccc(-c3cnn4ncccc34)n2)C1` gave a remaining binding of 84% (BRAF; binding; 1 µM).
For `Cc1nc(Cc2cccc(C(F)(F)F)c2)sc1-c1ccc(C(N)=O)nc1`, the remaining binding was 73% (BRAF; cell-free assay, competition with immobilised ligand; 1 µM).
`O=C(c1ccc(Nc2nccc(-c3cc4ccccc4s3)n2)cc1)N1CCC(N2CCCC2)CC1` gave a remaining binding of 38% (BRAF; binding, competition with immobilised ligand; 1 µM).
With `C=CC(=O)N1CCC(C(=O)NCC(=O)N2CCN(c3nc(-c4cnc(N)nc4C(F)F)nc(N4CCOCC4)n3)CC2)CC1` the remaining binding was 92% (BRAF; binding, competition with immobilised ligand; 1 µM).
The remaining binding of `Cc1cnc(Nc2ccc(C(=O)N3CCC(N4CCCC4)CC3)cc2)nc1-c1cc2ccccc2s1` is reported as 32% (BRAF V600E; binding, competition with immobilised ligand; 1 µM).
`CN1CCN(c2ccc(Nc3nccc(-c4cccc([N+](=O)[O-])c4)n3)cc2C(F)(F)F)CC1` has a remaining binding of 3.8% (BRAF V600E; binding; 10 µM).
`CN(C)c1nccc(-c2cnn3ncccc23)n1` has a remaining binding of 74% (BRAF; binding; 1 µM).
`Cc1nccc(COC(=O)N2C[C@@H]3[C@@H](CNC(=O)c4ccc5[nH]nnc5c4)[C@@H]3C2)n1` gave a remaining binding of 100% (BRAF V600E; cell-free assay, competition with immobilised ligand; 1 µM).
For `c1cnn2ncc(-c3ccnc(N4CCC45COC5)n3)c2c1`, the remaining binding was 63% (BRAF V600E; binding; 1 µM).
`NS(=O)(=O)c1cc(NC(=O)Cc2ccccc2)ccc1Oc1cccc(Cl)c1` gave a remaining binding of 96% (BRAF; cell-free assay, competition with immobilised ligand; 1 µM).
`O=C(c1ccc(Nc2ncc(Cl)c(-c3ccc(Cl)s3)n2)cc1)N1CCC(N2CCCC2)CC1` gave a remaining binding of 65% (BRAF; binding, competition with immobilised ligand; 1 µM).
With `CN(C)c1nccc(-c2cnc3ncccn23)n1` the remaining binding was 89% (BRAF; binding; 1 µM).
`COc1cnc(Nc2cccc(S(N)(=O)=O)c2)nc1N1CCN(c2ccccc2)CC1` gave a remaining binding of 82% (BRAF V600E; binding, competition with immobilised ligand; 1 µM).
